Assay results from ChEMBL document CHEMBL3430321, “Simulation of multiple ion channel block provides improved early prediction of compounds' clinical torsadogenic risk” (Cardiovasc Res, 2011).
pIC50: −log10 of the molar value.

Experiments:
[1] = target: Sodium channel alpha subunit; experiment: Inhibition of Na channel (species unknown); type: functional
[2] = (§1) Effective free therapeutic plasma concentration (EFTPC): the concentration of unbound compund in the blood plasma at therapeutic dose (mean of range); type: ADME, organism-based; conditions: human, in vivo
[3] = target: Sodium channel protein type 5 subunit alpha (Homo sapiens, UniProt Q14524); experiment: Inhibition of sodium current measured using whole-cell patch clamp experiments in HEK-293 cells stably transfected with hNaV1.5 cDNA; type: functional, cell-based, HEK293
[4] = target: Voltage-gated L-type calcium channel (Homo sapiens, UniProt Q13936+Q13698+Q01668+O60840); experiment: Inhibition of voltage-gated L-type Ca channel (species unknown); type: functional
[5] = target: T1, Voltage-gated inwardly rectifying potassium channel KCNH2 (Homo sapiens, UniProt Q12809); experiment: (§2) Inhibition of hERG K channel; type: functional
Procedure, shortened: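 IKr block assessed from concentration–response curves in HEK-293 cells stably transfected with hERG cDNA, giving IC50 values.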

[6] = target: Voltage-dependent L-type calcium channel subunit alpha-1C (Cavia porcellus, UniProt O35505); experiment: Inhibition of calcium current (ICaL) measured using whole-cell patch clamp experiments in isolated guinea pig ventricular myocytes; type: functional, tissue-based, Heart, Ventricular myocyte
[7] = target: T1, Voltage-gated inwardly rectifying potassium channel KCNH2; experiment: Inhibition of potassium current (Ikr) measured using whole-cell patch clamp experiments in HEK-293 cells stable transfected with hERG cDNA; type: functional, cell-based, HEK293
Procedure, shortened: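 IKr concentration–response curves were recorded in HEK-293 cells stably expressing hERG cDNA.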

[8] = as §1; conditions: human, in vivo
[9] = target: T1, Voltage-gated inwardly rectifying potassium channel KCNH2; experiment: as §2

Sequence of Sodium channel protein type 5 subunit alpha (Q14524 whole entry): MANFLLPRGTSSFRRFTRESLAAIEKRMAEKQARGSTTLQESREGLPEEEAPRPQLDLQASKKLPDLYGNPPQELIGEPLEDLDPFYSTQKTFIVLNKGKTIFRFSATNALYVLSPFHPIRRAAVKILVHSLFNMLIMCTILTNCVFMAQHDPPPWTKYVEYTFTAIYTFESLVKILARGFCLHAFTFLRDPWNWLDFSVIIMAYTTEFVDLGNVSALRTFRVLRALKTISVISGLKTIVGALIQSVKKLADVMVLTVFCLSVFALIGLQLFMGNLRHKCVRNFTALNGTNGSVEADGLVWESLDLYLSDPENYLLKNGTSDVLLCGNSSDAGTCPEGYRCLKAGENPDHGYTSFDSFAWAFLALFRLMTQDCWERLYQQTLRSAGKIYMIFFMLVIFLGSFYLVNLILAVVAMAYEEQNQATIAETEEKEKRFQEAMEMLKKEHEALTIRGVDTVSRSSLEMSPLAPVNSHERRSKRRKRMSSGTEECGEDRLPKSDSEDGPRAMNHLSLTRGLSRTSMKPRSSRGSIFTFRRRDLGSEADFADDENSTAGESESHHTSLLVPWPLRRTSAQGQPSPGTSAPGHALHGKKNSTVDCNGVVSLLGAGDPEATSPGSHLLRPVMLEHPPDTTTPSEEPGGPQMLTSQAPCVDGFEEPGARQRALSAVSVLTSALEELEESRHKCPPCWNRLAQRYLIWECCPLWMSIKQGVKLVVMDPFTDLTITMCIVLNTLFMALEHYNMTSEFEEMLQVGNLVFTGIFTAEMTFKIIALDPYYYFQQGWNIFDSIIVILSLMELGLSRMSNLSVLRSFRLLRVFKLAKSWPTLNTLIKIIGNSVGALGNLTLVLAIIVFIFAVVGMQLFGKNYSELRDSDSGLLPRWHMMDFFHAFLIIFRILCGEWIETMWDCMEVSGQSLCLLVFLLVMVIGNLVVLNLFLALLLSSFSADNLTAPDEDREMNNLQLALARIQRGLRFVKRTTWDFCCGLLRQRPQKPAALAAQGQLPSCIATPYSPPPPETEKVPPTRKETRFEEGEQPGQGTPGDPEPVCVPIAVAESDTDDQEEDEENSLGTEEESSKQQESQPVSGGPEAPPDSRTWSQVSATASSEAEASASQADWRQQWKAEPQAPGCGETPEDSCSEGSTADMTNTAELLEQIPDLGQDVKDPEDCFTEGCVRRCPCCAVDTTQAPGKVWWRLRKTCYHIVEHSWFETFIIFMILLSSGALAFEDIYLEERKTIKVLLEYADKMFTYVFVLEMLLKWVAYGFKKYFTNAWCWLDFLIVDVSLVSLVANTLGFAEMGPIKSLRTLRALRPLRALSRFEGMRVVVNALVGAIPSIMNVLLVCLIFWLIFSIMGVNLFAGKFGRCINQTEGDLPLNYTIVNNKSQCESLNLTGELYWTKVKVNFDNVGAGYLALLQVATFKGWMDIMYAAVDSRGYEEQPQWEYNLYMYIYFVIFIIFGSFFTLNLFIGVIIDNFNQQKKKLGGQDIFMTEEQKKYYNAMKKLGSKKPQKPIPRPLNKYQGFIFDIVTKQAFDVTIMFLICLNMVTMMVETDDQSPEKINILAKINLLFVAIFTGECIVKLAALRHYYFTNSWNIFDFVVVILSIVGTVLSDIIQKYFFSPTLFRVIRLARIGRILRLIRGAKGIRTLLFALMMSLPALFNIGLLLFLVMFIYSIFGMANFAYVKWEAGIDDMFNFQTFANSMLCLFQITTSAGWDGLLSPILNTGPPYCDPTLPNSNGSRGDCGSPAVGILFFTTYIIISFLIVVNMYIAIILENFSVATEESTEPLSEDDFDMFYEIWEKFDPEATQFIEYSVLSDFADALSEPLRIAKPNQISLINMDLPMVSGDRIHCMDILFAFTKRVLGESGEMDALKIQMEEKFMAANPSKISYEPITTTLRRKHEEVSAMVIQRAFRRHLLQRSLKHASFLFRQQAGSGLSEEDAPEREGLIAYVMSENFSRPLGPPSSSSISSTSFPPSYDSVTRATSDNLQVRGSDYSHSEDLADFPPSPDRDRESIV
Sequence of Voltage-dependent L-type calcium channel subunit alpha-1C (O35505 whole entry): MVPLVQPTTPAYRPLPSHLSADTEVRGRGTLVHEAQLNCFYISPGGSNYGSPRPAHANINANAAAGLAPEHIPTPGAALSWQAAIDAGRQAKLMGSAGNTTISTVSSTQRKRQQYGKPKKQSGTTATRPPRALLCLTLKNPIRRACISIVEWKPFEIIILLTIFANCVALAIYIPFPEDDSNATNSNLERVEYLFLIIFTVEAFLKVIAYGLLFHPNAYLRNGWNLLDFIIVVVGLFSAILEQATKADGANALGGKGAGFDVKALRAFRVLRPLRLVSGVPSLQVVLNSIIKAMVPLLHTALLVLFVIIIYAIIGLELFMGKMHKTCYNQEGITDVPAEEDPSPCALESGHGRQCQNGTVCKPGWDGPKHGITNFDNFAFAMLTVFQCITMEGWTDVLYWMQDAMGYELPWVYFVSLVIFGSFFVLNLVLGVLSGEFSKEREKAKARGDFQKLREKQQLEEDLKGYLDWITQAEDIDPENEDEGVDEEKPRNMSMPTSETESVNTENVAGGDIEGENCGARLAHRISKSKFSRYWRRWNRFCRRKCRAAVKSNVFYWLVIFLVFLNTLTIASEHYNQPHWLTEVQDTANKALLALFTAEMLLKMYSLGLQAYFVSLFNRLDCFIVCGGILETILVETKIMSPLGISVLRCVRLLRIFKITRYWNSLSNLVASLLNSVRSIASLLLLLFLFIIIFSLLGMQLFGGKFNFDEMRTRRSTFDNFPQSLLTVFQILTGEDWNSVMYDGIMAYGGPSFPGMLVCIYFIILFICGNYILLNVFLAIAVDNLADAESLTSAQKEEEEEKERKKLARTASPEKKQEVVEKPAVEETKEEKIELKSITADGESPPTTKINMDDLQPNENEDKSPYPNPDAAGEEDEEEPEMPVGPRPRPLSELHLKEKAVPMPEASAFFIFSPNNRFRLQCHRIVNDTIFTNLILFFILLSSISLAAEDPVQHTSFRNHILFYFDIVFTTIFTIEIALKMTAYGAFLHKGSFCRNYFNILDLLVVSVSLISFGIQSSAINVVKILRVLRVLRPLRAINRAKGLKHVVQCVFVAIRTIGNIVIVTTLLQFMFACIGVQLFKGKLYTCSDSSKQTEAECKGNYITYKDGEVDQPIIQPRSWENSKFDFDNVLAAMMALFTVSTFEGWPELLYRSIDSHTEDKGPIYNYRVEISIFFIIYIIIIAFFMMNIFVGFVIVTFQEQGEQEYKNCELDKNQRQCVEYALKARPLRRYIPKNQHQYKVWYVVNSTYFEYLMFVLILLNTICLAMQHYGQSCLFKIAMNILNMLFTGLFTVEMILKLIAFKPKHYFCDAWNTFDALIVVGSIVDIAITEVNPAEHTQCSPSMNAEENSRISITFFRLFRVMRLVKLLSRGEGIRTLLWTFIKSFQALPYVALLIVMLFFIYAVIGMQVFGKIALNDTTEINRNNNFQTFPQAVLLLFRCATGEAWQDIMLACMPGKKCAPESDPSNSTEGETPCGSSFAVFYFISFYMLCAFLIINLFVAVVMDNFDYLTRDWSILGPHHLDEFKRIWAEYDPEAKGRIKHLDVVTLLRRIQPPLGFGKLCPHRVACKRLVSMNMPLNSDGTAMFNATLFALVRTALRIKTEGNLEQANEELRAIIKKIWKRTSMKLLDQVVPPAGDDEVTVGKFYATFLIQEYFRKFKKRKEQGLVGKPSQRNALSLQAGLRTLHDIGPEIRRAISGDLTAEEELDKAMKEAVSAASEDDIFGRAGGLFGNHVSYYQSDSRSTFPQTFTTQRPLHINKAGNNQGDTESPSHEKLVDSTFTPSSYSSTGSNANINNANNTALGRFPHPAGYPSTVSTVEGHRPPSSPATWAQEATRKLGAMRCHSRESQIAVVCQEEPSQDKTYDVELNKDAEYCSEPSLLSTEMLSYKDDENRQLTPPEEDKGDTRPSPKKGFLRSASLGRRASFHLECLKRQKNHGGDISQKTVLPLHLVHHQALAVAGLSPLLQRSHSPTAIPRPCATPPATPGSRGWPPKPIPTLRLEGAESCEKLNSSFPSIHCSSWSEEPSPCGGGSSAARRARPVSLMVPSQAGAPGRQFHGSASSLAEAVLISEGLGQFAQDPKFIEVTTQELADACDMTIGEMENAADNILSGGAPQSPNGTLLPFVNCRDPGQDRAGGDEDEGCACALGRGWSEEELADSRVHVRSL

CN(CCOc1ccc(NS(C)(=O)=O)cc1)CCc1ccc(NS(C)(=O)=O)cc1 [DOFETILIDE]
IC50 [1]: 300 µM | EFTPC [2]: 1.2 nM

COc1cc(N)c(Cl)cc1C(=O)NC1CCN(CCCOc2ccc(F)cc2)CC1OC (centres undefined) [CISAPRIDE]
pIC50 [3]: 4.83 | EFTPC [2]: 3.75 nM

COCC(=O)O[C@]1(CCN(C)CCCc2nc3ccccc3[nH]2)CCc2cc(F)ccc2[C@@H]1C(C)C [MIBEFRADIL]
EFTPC [2]: 9 nM

c1ccc(C2(c3ccccc3)CC2C2=NCCN2)cc1 (centres undefined) [CIFENLINE]
IC50 [1]: 7.8 µM | IC50 [4]: 30 µM | EFTPC [2]: 739 nM

O=C(CCCN1CCC(O)(c2ccc(Cl)cc2)CC1)c1ccc(F)cc1 [HALOPERIDOL]
EFTPC [2]: 2.4 nM

CN(C)CCCN1c2ccccc2Sc2ccc(Cl)cc21 [CHLORPROMAZINE]
IC50 [1]: 4.3 µM | EFTPC [2]: 20.5 nM

CC(C)NCC(O)COc1cccc2ccccc12 (centres undefined) [PROPRANOLOL]
EFTPC [2]: 19 nM

COc1ccc([C@@H]2Sc3ccccc3N(CCN(C)C)C(=O)[C@@H]2OC(C)=O)cc1 [DILTIAZEM]
IC50 [1]: 9 µM | EFTPC [2]: 87.5 nM

C1CCC2(C1)C1CN(CC3CC3)CC2CN(CC2CC2)C1
pIC50 [5]: 5.60 | IC50 [1]: 20 µM | EFTPC [2]: 80 nM

CN(C)CCCN1c2ccccc2CCc2ccccc21 [IMIPRAMINE]
IC50 [1]: 3.6 µM | IC50 [4]: 8.3 µM | EFTPC [2]: 70.5 nM

CC(C)(C)c1ccc(C(O)CCCN2CCC(C(O)(c3ccccc3)c3ccccc3)CC2)cc1 (centres undefined) [TERFENADINE]
EFTPC [2]: 4.55 nM

COCCCC/C(=N\OCCN)c1ccc(C(F)(F)F)cc1 [FLUVOXAMINE]
pIC50 [6]: 5.31 | EFTPC [2]: 196 nM

CSc1ccc2c(c1)N(CCC1CCCCN1C)c1ccccc1S2 (centres undefined) [THIORIDAZINE]
EFTPC [2]: 593.5 nM

CNCCCN1c2ccccc2CCc2ccccc21 [DESIPRAMINE]
EFTPC [2]: 67.5 nM

CC[C@H]1[C@@H]2C[C@H]3[C@@H]4N(C)c5ccccc5[C@]45C[C@@H]([C@@H]2[C@H]5O)N3[C@@H]1O [AJMALINE]
pIC50 [5]: 5.98 | IC50 [1]: […] | EFTPC [2]: 900 nM

CCOC(=O)C1=C(C)NC(C)=C(C(=O)OC)C1c1cccc([N+](=O)[O-])c1 (centres undefined) [NITRENDIPINE]
IC50 [1]: 36 µM | EFTPC [2]: 1.56 nM

CC(C)COCC(CN(Cc1ccccc1)c1ccccc1)N1CCCC1 (centres undefined) [BEPRIDIL]
pIC50 [6]: 6.68 | pIC50 [3]: 5.43 | EFTPC [2]: 21.5 nM

O=C1NCCN1CCN1CCC(c2cn(-c3ccc(F)cc3)c3ccc(Cl)cc23)CC1 [SERTINDOLE]
IC50 [1]: 2.3 µM | IC50 [4]: 8.9 µM | EFTPC [2]: 0.8 nM

CC(Cc1ccccc1)NCCC(c1ccccc1)c1ccccc1 (centres undefined) [PRENYLAMINE]
pIC50 [6]: 5.91 | pIC50 [3]: 5.60 | EFTPC [2]: 13 nM | pIC50 [7]: 7.19

COC(=O)C1=C(C)NC(C)=C(C(=O)OC)C1c1ccccc1[N+](=O)[O-] [NIFEDIPINE]
EFTPC [8]: 5.4 nM

Cc1cccc(C)c1OCC(C)N (centres undefined) [MEXILETINE]
pIC50 [9]: < 5.00

O=C1NC(=O)C(c2ccccc2)(c2ccccc2)N1 [PHENYTOIN]
pIC50 [3]: 4.31 | EFTPC [2]: 4250 nM

CN(C)CCC=C1c2ccccc2CCc2ccccc21 [AMITRIPTYLINE]
IC50 [1]: 20 µM | IC50 [4]: 11.6 µM

O=c1[nH]c2ccccc2n1C1CCN(CCCC(c2ccc(F)cc2)c2ccc(F)cc2)CC1 [PIMOZIDE]
IC50 [1]: 0.054 µM | EFTPC [2]: 0.55 nM

Cc1nc2n(c(=O)c1CCN1CCC(c3noc4cc(F)ccc34)CC1)CCCC2 [RISPERIDONE]
EFTPC [2]: 1.21 nM
